Experimental data published in ChEMBL document CHEMBL2413057, “Synthesis and in vitro evaluation of new ethyl and methyl quinoxaline-7-carboxylate 1,4-di-N-oxide against Entamoeba histolytica” (Bioorg Med Chem, 2013).

What was measured:
[1] = Selectivity index, ratio of IC50 for african green monkey Vero cells to IC50 for trophozoite stage of Entamoeba histolytica HM-1:IMSS
Summary of the method: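 Computed as VERO toxicity IC50 divided by the E. histolytica IC50, where each IC50 is the concentration that kills 50% of the respective cells.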

Vero = test: Cytotoxicity against african green monkey Vero cells assessed as cell viability after 48 hrs by WST-1 assay; assay type: cell-based; conditions: Chlorocebus sabaeus
Summary of the method: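 VERO cells in MEM with 0.1 mM nonessential amino acids, 1 mM pyruvate and 10% FBS, 37 °C, 5% CO₂. Plated at 10⁴ cells/well, 24 h before dosing. Compounds diluted in complete medium to 0.1–100 µM, 48 h exposure against an untreated control. WST-1 added for 4 h at 37 °C. Quadruplicate, repeated twice, mean ± SD, ANOVA.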

Entamoeba histolytica = test: Antiamoebic activity against trophozoite stage of Entamoeba histolytica HM-1:IMSS assessed as growth inhibition after 48 hrs by microdilution method; assay type: functional, organism-based
Summary of the method: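 Axenic log-phase HM1:IMSS trophozoites grown in BI-S-33 medium with 20% calf serum, viability counted by trypan blue, seeded at 10⁵/mL (100 µL per well). Compounds dissolved in 0.1% DMSO, two-fold serial dilutions in medium. Incubated 37 °C, 48 h, then WST-1 added for 4 h at 37 °C, OD 490 nm. IC50 by linear regression of % inhibition versus concentration, duplicate, mean ± SD.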

[2] = Entamoeba histolytica, HM-1:IMSS, 48 h, read-out: IC50

Row | Compound | Ratio IC50 [1] | IC50 (Vero) | IC50 (Entamoeba histolytica; [2]) | IC50 (Entamoeba histolytica)
1 | COC(=O)c1ccc2c(c1)[n+]([O-])c(C(C)=O)c(C)[n+]2[O-] | >70.92 | > 100 µM | 1.41 µM | 
2 | COC(=O)c1ccc2c(c1)[n+]([O-])c(C(=O)c1cccs1)c(C(F)(F)F)[n+]2[O-] | 16.74 | 5.86 µM | 0.35 µM | 
3 | COC(=O)c1ccc2c(c1)[n+]([O-])c(C(=O)C(C)C)c(C(F)(F)F)[n+]2[O-] | 3.7 | 6.97 µM | 1.88 µM | 
4 | CCOC(=O)c1ccc2c(c1)[n+]([O-])c(C(=O)c1ccc3ccccc3c1)c(C(F)(F)F)[n+]2[O-] |  |  |  | ND(Insoluble)
5 | CC(=O)Oc1ccccc1C(=O)Nc1ncc([N+](=O)[O-])s1 [NITAZOXANIDE] | 2.75 | 10.7 µM | 3.9 µM | 
6 | CCOC(=O)c1ccc2c(c1)[n+]([O-])c(C(=O)OCC)c(C)[n+]2[O-] |  |  | 4.18 µM | 
7 | CCOC(=O)c1ccc2c(c1)[n+]([O-])c(C(=O)c1cccs1)c(C(F)(F)F)[n+]2[O-] | 2.69 | 6.74 µM | 2.5 µM | 
8 | CCOC(=O)c1ccc2c(c1)[n+]([O-])c(C(=O)CC)c(C(F)(F)F)[n+]2[O-] |  |  | 18.1 µM | 
9 | CCOC(=O)c1ccc2c(c1)[n+]([O-])c(C(=O)OC)c(C)[n+]2[O-] | >53.19 | > 100 µM | 1.88 µM | 
10 | CCOC(=O)Cc1c(C(=O)OCC)[n+]([O-])c2cc(C(=O)OC)ccc2[n+]1[O-] |  |  | 1.91 µM | 
11 | CCOC(=O)c1ccc2c(c1)[n+]([O-])c(C(=O)Nc1ccccc1)c(C)[n+]2[O-] |  |  |  | ND(Insoluble)
12 | COC(=O)c1ccc2c(c1)[n+]([O-])c(C(=O)c1ccccc1)c(C)[n+]2[O-] |  |  | 3.43 µM | 
13 | COC(=O)c1ccc2c(c1)[n+]([O-])c(C(=O)OC)c(C)[n+]2[O-] |  |  | 4.17 µM | 
14 | CCOC(=O)c1ccc2no[n+]([O-])c2c1 |  |  | 221 µM | 
15 | CCOC(=O)c1ccc2c(c1)[n+]([O-])c(C(=O)OCC)c(-c1ccccc1)[n+]2[O-] |  |  | 7.13 µM | 
16 | CCOC(=O)c1ccc2c(c1)[n+]([O-])c(C(=O)c1ccco1)c(C(F)F)[n+]2[O-] |  |  | 3.81 µM | 

Row | Compound | Ratio IC50 [1] | IC50 (Vero) | IC50 (Entamoeba histolytica; [2]) | IC50 (Entamoeba histolytica)
17 | CCOC(=O)c1ccc2c(c1)[n+]([O-])c(C(=O)OCc1ccccc1)c(C)[n+]2[O-] |  |  |  | ND(Insoluble)
18 | [O-][n+]1onc2ccccc21 [BENZO[C][1,2,5]OXADIAZOLE 1-OXIDE] |  |  | 12 µM | 
19 | O=C(O)c1ccc2no[n+]([O-])c2c1 |  |  |  | ND(Insoluble)
20 | CCOC(=O)c1ccc2c(c1)[n+]([O-])c(C(N)=O)c(C)[n+]2[O-] | >68.02 | > 100 µM | 1.47 µM | 
21 | CCOC(=O)c1c(-c2ccccc2)[n+]([O-])c2ccc(C(=O)OC)cc2[n+]1[O-] |  |  | 12.2 µM | 
22 | CCOC(=O)c1c(C)[n+]([O-])c2ccc(C(=O)OC)cc2[n+]1[O-] | >50.25 | > 100 µM | 1.99 µM | 
23 | COC(=O)c1ccc2no[n+]([O-])c2c1 |  |  | 74.5 µM | 
24 | Cc1ncc([N+](=O)[O-])n1CCO [METRONIDAZOLE] | >22.22 | > 100 µM | 4.5 µM | 
25 | COC(=O)c1ccc2c(c1)[n+]([O-])c(C(=O)OC(C)(C)C)c(C)[n+]2[O-] |  |  |  | ND(Insoluble)
26 | COC(=O)c1ccc2c(c1)[n+]([O-])c(C(=O)c1ccccc1)c(C(F)(F)F)[n+]2[O-] |  |  | 6.07 µM | 
27 | COC(=O)c1ccc2c(c1)[n+]([O-])c(C(=O)Nc1ccccc1)c(C)[n+]2[O-] |  |  | 4.14 µM | 
28 | CCOC(=O)c1ccc2c(c1)[n+]([O-])c(C(C)=O)c(C(F)(F)F)[n+]2[O-] | 6.6 | 13.1 µM | 1.98 µM | 
29 | CCOC(=O)c1ccc2c(c1)[n+]([O-])c(C(=O)c1ccccc1)c(C)[n+]2[O-] | >51.81 | > 100 µM | 1.93 µM | 
30 | COC(=O)c1ccc2c(c1)[n+]([O-])c(C(C)=O)c(C(F)(F)F)[n+]2[O-] | 2.14 | 3.28 µM | 1.53 µM | 
31 | COC(=O)c1ccc2c(c1)[n+]([O-])c(C(=O)c1ccc3ccccc3c1)c(C(F)(F)F)[n+]2[O-] |  |  | 5.29 µM | 
